The term AUC(0-inf) denotes the area under the concentration-time curve extrapolated to infinity. Low values mean less exposure, high ones more exposure. What is called Cmax is the peak of the concentration-time curve. The Tmax is the time at which the peak concentration occurs.

Data set [1] can be described thus: Study 2 single-dose pharmacokinetics in elderly adults. The settings on record: for AUC(0-inf) / Cmax / Tmax: human, plasma, oral, 10 mg; for T1/2 / Fe0–120, fraction excreted: single 10 mg; for T1/2: fasted; for Fe0–120, fraction excreted: urine 0 to 120 hours. Type of data set: in vivo, human. A digest of the protocol:
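Elderly men and women (65–85 y) received a single oral 10 mg dose, fasted, in the morning. Plasma vortioxetine and metabolites were assayed by HPLC-MS/MS after liquid–liquid extraction. Urine was pooled predose and at 24-h intervals to 120 h. Parameters came from noncompartmental analysis. Below-LLOQ concentrations were entered as zero in means. Tmax is median (min–max).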

The next data set deals with CYP2B6. The conditions noted are these: cited from earlier work.
Another data set has as its system CYP2C19. The settings on record: cited from earlier work.
The mark [2] stands for this setting: elderly women, n = 7, mean (SD).

With `Cc1ccc(Sc2ccccc2N2CCNCC2)c(C)c1` [Vortioxetine, 1‐[2‐(2,4‐dimethylphenylsulfanyl)phenyl]piperazine], in data set [1] (female), the area under the curve AUC(0-inf) was determined as 305 ng·h/mL, the peak concentration (Cmax) stood at 4.6 ng/mL and the Tmax worked out at 6 h. Also, in data set [1] (male), the total exposure AUC(0-inf) came out at 378 ng·h/mL, the highest concentration (Cmax) came to 4.2 ng/mL and the time of peak concentration (Tmax) amounted to 6 h. Also, in data set [1] (elderly men, n = 8, mean (SD)), the T1/2 was 85.2 (29.8) h and the “Fe0–120, fraction excreted” value is 0.0 (0.0) %. Further, in data set [1] (setting [2]), the T1/2 is 63.5 (10.7) h and the “Fe0–120, fraction excreted” value was 0.0 (0.0) %. The “inhibitory or inducing effect in vitro” value in the data set with CYP2B6 is on record as “No inhibitory or inducing effect”. Moreover, in the data set with CYP2C19, the “inhibitory or inducing effect in vitro” value is given as “No inhibitory or inducing effect”.
